# Reference: ChEMBL document CHEMBL4364301 (Eur J Med Chem, 2019)
# pIC50: −log10 of the molar value. Calls of active or inactive are those of the source. The calls are words filed in the database; no cut-off is given here.
# Columns and labels:
# [1] = system: CWR22R; experiment: Antitumor activity against human 22Rv1 cells xenografted in NMRI mouse assessed as tumor volume doubling time at […] administered on day 7 and 14 (reference value: 2.7 day); format: functional
# [2] = Toxicity in NMRI mouse xenografted with human 22Rv1 cells assessed as body weight loss at 15 mg/kg, ip administered on day 7 and 14 and measured on day 49; format: organism-based; details: in vivo
# [3] = system: CWR22R; experiment: Antitumor activity against human 22Rv1 cells xenografted in NMRI mouse assessed as tumor volume quadrupling time at […] administered on day 7 and 14 (reference value: 6.2 day); format: functional
# [4] = system: CWR22R; experiment: Antitumor activity against human 22Rv1 cells xenografted in NMRI mouse assessed as reduction of tumor volume at […] administered on day 7 and 14 and measured on day 10; format: functional, organism-based
# [5] = Toxicity in NMRI mouse xenografted with human 22Rv1 cells assessed as survival rate at 15 mg/kg, ip administered on day 7 and 14 and measured on day 49; format: organism-based; details: in vivo
# [6] = system: CWR22R; experiment: Antitumor activity against human 22Rv1 cells xenografted in NMRI mouse assessed as inhibition of tumor growth by measuring T/C value at 15 mg/kg, iv administered on day 7 and 14 and measured on day 14; format: functional
# Outline: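 Male NMRI nu/nu mice, delivered at 4–6 weeks and quarantined at least 1 week, were implanted in the hind flank with cultured 22Rv1 cells. Mice were randomised at 80–200 mm³ tumour volume. Dosing was 15 mg/kg i.v. in 0.9% saline, given as three weekly treatments; controls received vehicle. Caliper tumour volumes were taken twice weekly, with T/C from group median relative tumour volumes, doubling/quadrupling times and body weight recorded.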
# [7] = system: CWR22R; experiment: Antitumor activity against human 22Rv1 cells xenografted in NMRI mouse assessed as reduction of tumor volume at […] administered on day 7 and 14 and measured on day 20; format: functional, organism-based
# [8] = system: LNCaP; experiment: Antiproliferative activity against human LNCAP cells assessed as T/C value at 1 x 10^1 uM incubated for 96 hrs by propidium iodide based 2D monolayer assay; format: functional
# Outline: (§1)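 Cells were kept in RPMI 1640 with 25 mM HEPES, 10% FCS and gentamicin at 37 °C under 5% CO2, and plated at 4,000-20,000 cells/well. After 24 h recovery, compound in medium or medium alone (control wells) was added at 10 half-log concentrations from 0.0032 to 100 µM, in triplicate, with at most 0.3% DMSO. After 96 h, wells were PBS-washed, stained with 7 µg/ml PI and 0.1% Triton X-100, and fluorescence read at 530/620 nm. IC50 came from a 4-parameter fit, geometric mean.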
# [9] = system: DU-145; experiment: Antiproliferative activity against human DU145 cells assessed as T/C value at 1 x 10^2 uM incubated for 96 hrs by propidium iodide based 2D monolayer assay; format: functional; outline: as §1
# [10] = system: CWR22R; experiment: Antiproliferative activity against human 22Rv1 cells assessed as T/C value at 3.2 x 10^-1 uM incubated for 96 hrs by propidium iodide based 2D monolayer assay; format: functional; outline: as §1
# [11] = system: CWR22R; experiment: Antiproliferative activity against human 22Rv1 cells assessed as T/C value at 3.2 uM incubated for 96 hrs by propidium iodide based 2D monolayer assay; format: functional; outline: as §1
# [12] = system: VCaP; experiment: Antiproliferative activity against human VCaP cells assessed as T/C value at 3.2 x 10^-3 uM incubated for 96 hrs by propidium iodide based 2D monolayer assay; format: functional
# Outline: (§2)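 VCaP cells in RPMI 1640 with 10% FCS at 37 °C, 5% CO2, seeded 4,000–20,000 cells/well and left 24 h before dosing. Compounds from DMSO stocks were diluted in half-log steps in medium, 10 concentrations 0.0032–100 μM, triplicate wells, max 0.3% DMSO. After 96 h, cells were washed, stained with 7 μg/ml propidium iodide plus 0.1% Triton X-100 for 1–2 h at room temperature, and fluorescence read at ex 530/em 620 nm.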
# [13] = system: CWR22R; experiment: Antiproliferative activity against human 22Rv1 cells assessed as T/C value at 1 x 10^-1 uM incubated for 96 hrs by propidium iodide based 2D monolayer assay; format: functional; outline: as §1
# [14] = system: VCaP; experiment: Antiproliferative activity against human VCaP cells assessed as T/C value at 1 uM incubated for 96 hrs by propidium iodide based 2D monolayer assay; format: functional; outline: as §1
# [15] = system: LNCaP; experiment: Antiproliferative activity against human LNCAP cells assessed as T/C value at 1 x 10^-1 uM incubated for 96 hrs by propidium iodide based 2D monolayer assay; format: functional; outline: as §1
# [16] = system: VCaP; experiment: Antiproliferative activity against human VCaP cells assessed as T/C value at 3.2 x 10^-1 uM incubated for 96 hrs by propidium iodide based 2D monolayer assay; format: functional; outline: as §2
# [17] = system: DU-145; experiment: Antiproliferative activity against human DU145 cells assessed as T/C value at 3.2 uM incubated for 96 hrs by propidium iodide based 2D monolayer assay; format: functional; outline: as §1
# [18] = system: VCaP; experiment: Antiproliferative activity against human VCaP cells assessed as reduction in cell growth incubated for 96 hrs by propidium iodide based 2D monolayer assay; format: functional; outline: as §2
# [19] = system: LNCaP; experiment: Antiproliferative activity against human LNCAP cells assessed as T/C value at 3.2 x 10^-3 uM incubated for 96 hrs by propidium iodide based 2D monolayer assay; format: functional; outline: as §1
# [20] = system: VCaP; experiment: Antiproliferative activity against human VCaP cells assessed as T/C value at 3.2 x 10^-2 uM incubated for 96 hrs by propidium iodide based 2D monolayer assay; format: functional; outline: as §2
# [21] = system: CWR22R; experiment: Antiproliferative activity against human 22Rv1 cells assessed as T/C value at 3.2 x 10^1 uM incubated for 96 hrs by propidium iodide based 2D monolayer assay; format: functional; outline: as §1
# [22] = system: VCaP; experiment: Antiproliferative activity against human VCaP cells assessed as T/C value at 1 x 10^-1 uM incubated for 96 hrs by propidium iodide based 2D monolayer assay; format: functional; outline: as §1
# [23] = system: DU-145; experiment: Antiproliferative activity against human DU145 cells assessed as T/C value at 3.2 x 10^1 uM incubated for 96 hrs by propidium iodide based 2D monolayer assay; format: functional; outline: as §1
# [24] = system: CWR22R; experiment: Antiproliferative activity against human 22Rv1 cells assessed as T/C value at 1 x 10^-2 uM incubated for 96 hrs by propidium iodide based 2D monolayer assay; format: functional; outline: as §1
# [25] = system: VCaP; experiment: Antiproliferative activity against human VCaP cells assessed as T/C value at 1 x 10^-2 uM incubated for 96 hrs by propidium iodide based 2D monolayer assay; format: functional; outline: as §1
# [26] = system: CWR22R; experiment: Antiproliferative activity against human 22Rv1 cells assessed as T/C value at 1 x 10^2 uM incubated for 96 hrs by propidium iodide based 2D monolayer assay; format: functional; outline: as §1
# [27] = system: VCaP; experiment: Antiproliferative activity against human VCaP cells assessed as T/C value at 1 x 10^2 uM incubated for 96 hrs by propidium iodide based 2D monolayer assay; format: functional; outline: as §1
# [28] = system: LNCaP; experiment: Antiproliferative activity against human LNCAP cells assessed as reduction in cell growth incubated for 96 hrs by propidium iodide based 2D monolayer assay; format: functional
# Outline: as §1, with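 “After” for “Cells were kept in RPMI 1640 with 25 mM HEPES, 10% FCS and gentamicin at 37 °C under 5% CO2, and plated at 4,000-20,000 cells/well. After”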
# [29] = system: DU-145; experiment: Antiproliferative activity against human DU145 cells assessed as reduction in cell growth incubated for 96 hrs by propidium iodide based 2D monolayer assay; format: functional
# Outline: as §1, with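 “After” for “Cells were kept in RPMI 1640 with 25 mM HEPES, 10% FCS and gentamicin at 37 °C under 5% CO2, and plated at 4,000-20,000 cells/well. After”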
# [30] = system: CWR22R; experiment: Antiproliferative activity against human 22Rv1 cells assessed as T/C value at 3.2 x 10^-2 uM incubated for 96 hrs by propidium iodide based 2D monolayer assay; format: functional; outline: as §1
# [31] = system: CWR22R; experiment: Antiproliferative activity against human 22Rv1 cells assessed as T/C value at 1 uM incubated for 96 hrs by propidium iodide based 2D monolayer assay; format: functional; outline: as §1
# [32] = system: VCaP; experiment: Antiproliferative activity against human VCaP cells assessed as T/C value at 3.2 uM incubated for 96 hrs by propidium iodide based 2D monolayer assay; format: functional; outline: as §1
# [33] = system: VCaP; experiment: Antiproliferative activity against human VCaP cells assessed as T/C value at 3.2 x 10^1 uM incubated for 96 hrs by propidium iodide based 2D monolayer assay; format: functional; outline: as §2
# [34] = system: CWR22R; experiment: Antiproliferative activity against human 22Rv1 cells assessed as T/C value at 3.2 x 10^-3 uM incubated for 96 hrs by propidium iodide based 2D monolayer assay; format: functional; outline: as §1
# [35] = system: LNCaP; experiment: Antiproliferative activity against human LNCAP cells assessed as T/C value at 1 x 10^-2 uM incubated for 96 hrs by propidium iodide based 2D monolayer assay; format: functional; outline: as §1
# [36] = system: LNCaP; experiment: Antiproliferative activity against human LNCAP cells assessed as T/C value at 1 uM incubated for 96 hrs by propidium iodide based 2D monolayer assay; format: functional; outline: as §1
# [37] = system: LNCaP; experiment: Antiproliferative activity against human LNCAP cells assessed as T/C value at 3.2 x 10^-1 uM incubated for 96 hrs by propidium iodide based 2D monolayer assay; format: functional; outline: as §1
# [38] = system: LNCaP; experiment: Antiproliferative activity against human LNCAP cells assessed as T/C value at 3.2 x 10^-2 uM incubated for 96 hrs by propidium iodide based 2D monolayer assay; format: functional; outline: as §1
# [39] = system: CWR22R; experiment: Antiproliferative activity against human 22Rv1 cells assessed as reduction in cell growth incubated for 96 hrs by propidium iodide based 2D monolayer assay; format: functional
# Outline: as §1, with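 “After” for “Cells were kept in RPMI 1640 with 25 mM HEPES, 10% FCS and gentamicin at 37 °C under 5% CO2, and plated at 4,000-20,000 cells/well. After”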
# [40] = system: LNCaP; experiment: Antiproliferative activity against human LNCAP cells assessed as T/C value at 1 x 10^2 uM incubated for 96 hrs by propidium iodide based 2D monolayer assay; format: functional; outline: as §1
# [41] = system: LNCaP; experiment: Antiproliferative activity against human LNCAP cells assessed as T/C value at 3.2 x 10^1 uM incubated for 96 hrs by propidium iodide based 2D monolayer assay; format: functional; outline: as §1
# [42] = system: LNCaP; experiment: Antiproliferative activity against human LNCAP cells assessed as T/C value at 3.2 uM incubated for 96 hrs by propidium iodide based 2D monolayer assay; format: functional; outline: as §1
# [43] = system: VCaP; experiment: Antiproliferative activity against human VCaP cells assessed as T/C value at 1 x 10^1 uM incubated for 96 hrs by propidium iodide based 2D monolayer assay; format: functional; outline: as §1
smiles,measurement,setting,value
CC(=O)O[C@@]12CO[C@@H]1C[C@H](O)[C@@]1(C)C(=O)[C@H](O)C3=C(C)[C@@H](OC(=O)[C@H](O)[C@@H](NC(=O)OC(C)(C)C)c4ccccc4)C[C@@](O)([C@@H](OC(=O)c4ccccc4)[C@H]21)C3(C)C [DOCETAXEL ANHYDROUS],Time,[1],6.3 days
same,Activity,[2],19.8%
same,Time,[3],43.2 days
same,Activity,[4],Active
same,survival at 49 day,[5],100%
same,T/C,[6],22.4%
same,Activity,[7],Active
CNC(=O)c1ccc(N2C(=S)N(c3ccc(C#N)c(C(F)(F)F)c3)C(=O)C2(C)C)cc1F [ENZALUTAMIDE],T/C,[8],57%
same,T/C,[9],19%
same,T/C,[10],96%
same,T/C,[11],88%
same,T/C,[12],106%
same,T/C,[13],93%
same,T/C,[14],85%
same,T/C,[15],89%
same,T/C,[16],88%
same,T/C,[17],120%
same,Activity,[18],Dose-dependent effect
same,pIC50,[18],4.28
same,IC70,[18],> 100 µM
same,T/C,[19],101%
same,T/C,[20],104%
same,T/C,[21],57%
same,T/C,[22],101%
same,T/C,[23],84%
same,T/C,[24],98%
same,T/C,[25],106%
same,T/C,[26],13%
same,T/C,[27],44%
same,Activity,[28],Dose-dependent effect
same,IC70,[28],31.7 µM
same,Activity,[29],Dose-dependent effect
same,pIC50,"[29]; DU-145, 96 h",4.49
same,IC70,"[29]; DU-145, 96 h",71.1 µM
same,T/C,[30],99%
same,T/C,[31],93%
same,T/C,[32],85%
same,T/C,[33],85%
same,T/C,[34],96%
same,T/C,[35],92%
same,T/C,[36],65%
same,T/C,[37],77%
same,T/C,[38],100%
same,Activity,[39],Dose-dependent effect
same,IC70,"[39]; 22Rv1, 96 h",36.5 µM
same,T/C,[40],6%
same,T/C,[41],28%
same,T/C,[42],69%
same,T/C,[43],85%
